Experimental data: ChEMBL document CHEMBL4834401, “Structure-Activity Relationship Studies of Coumarin-like Diacid Derivatives as Human G Protein-Coupled Receptor-35 (hGPR35) Agonists and a Consequent New Design Principle” (J Med Chem, 2021)
Active and inactive are the calls of the source. The calls are words filed in the database; no cut-off is given here.

Key:
[1] = target: T1, G-protein coupled receptor 35 (Homo sapiens, UniProt Q9HC97); assay: Agonist activity at human GPR35 receptor expressed in HT-29 cells assessed as dynamic mass redistribution response by DMR assay; format: functional, cell-based
[2] = target: T1, G-protein coupled receptor 35; assay: Agonist activity at human GPR35 receptor expressed in HT-29 cells assessed as desensitization of zaprinast-induced DMR response preincubated for 1 hr followed by zaprinast stimulation by DMR desensitization assay; format: functional, cell-based
[3] = target: T1, G-protein coupled receptor 35; assay: Agonist activity at human GPR35 receptor expressed in HT-29 cells assessed as reduction in dynamic mass redistribution response in presence of GPR35 antagonist ML-145 by DMR assay; format: functional, cell-based
[4] = target: T1, G-protein coupled receptor 35; assay: Agonist activity at human GPR35 receptor expressed in CHO-K1 cells assessed as dynamic mass redistribution response by DMR assay; format: functional, cell-based
[5] = target: D(2) dopamine receptor (Homo sapiens) (UniProt P14416); assay: Agonist activity at dopamine D2 receptor (unknown origin) at 1 uM; format: functional
Method in brief: (§1)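 Each receptor was expressed separately in its own cell line, and compounds were added at 1 μM. Cells were seeded on biosensor plates and grown overnight to a confluent monolayer. They were then washed, kept in Hank's balanced salt solution, and equilibrated 1 h in the reader. After a 2 min baseline, the label-free dynamic mass redistribution (DMR) response was recorded immediately after compound addition.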

[6] = target: T2, Free fatty acid receptor 4 (Homo sapiens) (UniProt Q5NUL3); assay: Agonist activity at FFA4 receptor (unknown origin) at 1 uM; format: functional; method in brief: as §1
T2 sequence (whole entry): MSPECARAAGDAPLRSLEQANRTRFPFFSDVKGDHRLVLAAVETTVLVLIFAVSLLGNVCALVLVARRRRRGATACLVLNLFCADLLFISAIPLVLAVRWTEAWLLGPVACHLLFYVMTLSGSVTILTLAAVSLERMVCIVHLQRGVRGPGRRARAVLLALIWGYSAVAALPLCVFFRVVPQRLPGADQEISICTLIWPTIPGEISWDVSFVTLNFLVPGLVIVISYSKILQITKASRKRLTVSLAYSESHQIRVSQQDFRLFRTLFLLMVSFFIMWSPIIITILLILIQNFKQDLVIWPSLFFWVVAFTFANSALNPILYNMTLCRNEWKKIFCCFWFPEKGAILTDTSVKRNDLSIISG

[7] = target: Histamine H1 receptor (Homo sapiens) (UniProt P35367); assay: Agonist activity at histamine H1 receptor receptor (unknown origin) at 1 uM
[8] = target: Mu-type opioid receptor (Homo sapiens) (UniProt P35372); assay: Agonist activity at mu-opioid receptor (unknown origin) at 1 uM; format: functional; method in brief: as §1
[9] = target: Muscarinic acetylcholine receptor M3 (Homo sapiens) (UniProt P20309); assay: Agonist activity at muscarinic M3 receptor (unknown origin) at 1 uM; format: functional; method in brief: as §1
[10] = target: T1, G-protein coupled receptor 35; assay: Agonist activity at human GPR35 receptor expressed in CHO-K1 cells assessed as desensitization of zaprinast-induced DMR response preincubated for 1 hr followed by zaprinast stimulation by DMR desensitization assay; format: functional, cell-based
[11] = target: T1, G-protein coupled receptor 35; assay: Agonist activity at human GPR35 receptor expressed in HEK293T cells co-expressing beta-arrestin2 assessed as induction of beta-arrestin2 recruitment by BRET assay; format: functional, cell-based

Histamine H1 receptor (Homo sapiens), sequence (P35367 whole entry, looked up): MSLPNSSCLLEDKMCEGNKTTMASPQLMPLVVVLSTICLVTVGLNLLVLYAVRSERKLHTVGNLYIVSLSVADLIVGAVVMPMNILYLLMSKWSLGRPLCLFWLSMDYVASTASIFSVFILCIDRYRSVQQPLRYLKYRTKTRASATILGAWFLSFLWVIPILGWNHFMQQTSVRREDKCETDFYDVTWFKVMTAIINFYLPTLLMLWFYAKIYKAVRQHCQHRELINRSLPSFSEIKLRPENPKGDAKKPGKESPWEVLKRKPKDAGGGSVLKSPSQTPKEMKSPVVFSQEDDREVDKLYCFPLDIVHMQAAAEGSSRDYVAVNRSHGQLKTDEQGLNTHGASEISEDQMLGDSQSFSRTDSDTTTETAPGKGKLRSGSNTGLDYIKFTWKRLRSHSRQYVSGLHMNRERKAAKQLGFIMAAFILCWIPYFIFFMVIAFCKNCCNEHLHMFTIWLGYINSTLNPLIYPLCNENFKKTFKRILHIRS
Muscarinic acetylcholine receptor M3 (Homo sapiens), sequence (P20309 whole entry, looked up): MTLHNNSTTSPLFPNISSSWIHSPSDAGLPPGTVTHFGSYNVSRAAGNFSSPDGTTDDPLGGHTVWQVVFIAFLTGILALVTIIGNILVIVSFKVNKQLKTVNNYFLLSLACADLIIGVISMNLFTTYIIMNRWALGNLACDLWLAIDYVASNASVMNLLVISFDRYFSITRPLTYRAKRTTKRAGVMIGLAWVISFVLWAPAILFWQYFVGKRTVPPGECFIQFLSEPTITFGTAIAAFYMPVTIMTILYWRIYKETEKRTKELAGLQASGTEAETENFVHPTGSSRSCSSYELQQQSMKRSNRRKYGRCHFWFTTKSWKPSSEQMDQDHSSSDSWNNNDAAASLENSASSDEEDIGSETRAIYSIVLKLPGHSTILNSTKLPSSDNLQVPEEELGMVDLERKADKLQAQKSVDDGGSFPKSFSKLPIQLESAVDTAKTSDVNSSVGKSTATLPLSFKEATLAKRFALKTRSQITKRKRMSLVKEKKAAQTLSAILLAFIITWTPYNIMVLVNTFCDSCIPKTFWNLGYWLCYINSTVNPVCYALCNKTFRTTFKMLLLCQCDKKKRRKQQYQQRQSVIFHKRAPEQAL
T1 sequence (Q9HC97 whole entry): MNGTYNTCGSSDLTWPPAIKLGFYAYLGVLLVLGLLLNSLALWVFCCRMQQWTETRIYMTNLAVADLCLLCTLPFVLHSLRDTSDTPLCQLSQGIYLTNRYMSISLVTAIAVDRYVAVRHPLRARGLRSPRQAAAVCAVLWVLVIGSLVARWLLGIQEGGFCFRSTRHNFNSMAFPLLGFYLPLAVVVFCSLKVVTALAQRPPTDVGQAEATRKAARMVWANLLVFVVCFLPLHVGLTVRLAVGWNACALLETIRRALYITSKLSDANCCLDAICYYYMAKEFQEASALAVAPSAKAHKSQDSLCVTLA
Mu-type opioid receptor (Homo sapiens), sequence (P35372 whole entry): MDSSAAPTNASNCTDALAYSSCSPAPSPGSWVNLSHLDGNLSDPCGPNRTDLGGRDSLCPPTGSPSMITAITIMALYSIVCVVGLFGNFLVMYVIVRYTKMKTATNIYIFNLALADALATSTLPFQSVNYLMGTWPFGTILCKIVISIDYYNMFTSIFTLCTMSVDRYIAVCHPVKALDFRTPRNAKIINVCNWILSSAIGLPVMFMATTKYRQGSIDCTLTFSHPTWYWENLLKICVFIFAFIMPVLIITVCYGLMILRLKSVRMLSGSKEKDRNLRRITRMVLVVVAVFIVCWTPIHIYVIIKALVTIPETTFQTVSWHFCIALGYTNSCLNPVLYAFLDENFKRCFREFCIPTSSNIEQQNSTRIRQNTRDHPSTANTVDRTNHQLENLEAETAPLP
D(2) dopamine receptor (Homo sapiens), sequence (P14416 whole entry): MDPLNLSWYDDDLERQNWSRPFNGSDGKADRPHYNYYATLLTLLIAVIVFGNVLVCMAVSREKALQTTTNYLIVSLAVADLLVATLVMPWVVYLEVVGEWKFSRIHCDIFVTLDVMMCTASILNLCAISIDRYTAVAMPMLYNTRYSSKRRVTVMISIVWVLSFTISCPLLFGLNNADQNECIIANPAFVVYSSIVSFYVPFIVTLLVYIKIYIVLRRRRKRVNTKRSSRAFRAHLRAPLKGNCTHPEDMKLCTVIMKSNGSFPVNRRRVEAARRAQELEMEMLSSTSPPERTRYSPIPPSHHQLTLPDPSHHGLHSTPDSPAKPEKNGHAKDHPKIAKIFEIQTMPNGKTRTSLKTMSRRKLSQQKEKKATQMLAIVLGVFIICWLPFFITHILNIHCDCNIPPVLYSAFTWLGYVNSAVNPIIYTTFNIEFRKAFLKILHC

## COc1cccc(-c2cc3cc(C(=O)O)c(=O)oc3cc2O)c1
[1]
  EC50: 1.6 µM
[2]
  IC50: 1.38 µM
[3]
  IC50: 2.26 µM

## O=C(O)c1cc2c(oc1=O)c(-c1ccc(F)cc1)cc1cc(C(=O)O)c(=O)oc12
[1]
  EC50: 0.033 µM
[3]
  IC50: 1.03 µM

## COc1cc(C(=O)O)nc2c(C)c3nc(C(=O)O)cc(OC)c3cc12
[4]
  EC50: 0.00813 µM
[5]
  Activity: inactive
[6]
  Activity: inactive
[7]
  Activity: inactive
[8]
  Activity: inactive
[9]
  Activity: inactive
[1]
  EC50: 0.1 µM
[2]
  IC50: 0.065 µM
[10]
  IC50: 0.00611 µM
[3]
  IC50: 0.282 µM

## COc1ccc(-c2cc3cc(C(=O)O)c(=O)oc3c3cc(C(=O)O)c(=O)oc23)cc1
[4]
  EC50: 0.00693 µM
[5]
  Activity: inactive
[6]
  Activity: inactive
[7]
  Activity: inactive
[8]
  Activity: inactive
[9]
  Activity: inactive
[1]
  EC50: 0.02 µM
[2]
  IC50: 0.007 µM
[10]
  IC50: 0.00245 µM
[3]
  IC50: 0.47 µM

## CCCOc1ccccc1-c1nc2[nH]nnc2c(=O)[nH]1
[5]
  Activity: inactive
[6]
  Activity: inactive
[8]
  Activity: inactive

## Cc1c2[nH]c(C(=O)O)cc(=O)c2cc2c(=O)cc(C(=O)O)[nH]c12
[4]
  EC50: 0.00108 µM
[5]
  Activity: inactive
[6]
  Activity: inactive
[7]
  Activity: inactive
[8]
  Activity: inactive
[9]
  Activity: inactive
[1]
  EC50: 0.008 µM
[2]
  IC50: 0.002 µM
[10]
  IC50: 0.00074 µM
[3]
  IC50: 0.789 µM

## O=C(O)c1cc2cc(-c3cccs3)c(O)cc2oc1=O
[1]
  EC50: 2.88 µM
[2]
  IC50: 1.45 µM
[3]
  IC50: 0.16 µM

## O=C(O)c1cc2c(oc1=O)c(Br)cc1cc(-c3nnn[nH]3)c(=O)oc12
[4]
  EC50: 0.0259 µM
[5]
  Activity: inactive
[6]
  Activity: inactive
[7]
  Activity: inactive
[8]
  Activity: inactive
[9]
  Activity: inactive
[1]
  EC50: 0.018 µM
[2]
  IC50: 0.018 µM
[10]
  IC50: 0.0159 µM
[3]
  IC50: 0.83 µM

## CCCCc1cc2c(=O)cc(C(=O)O)[nH]c2c2c(=O)cc(C(=O)O)[nH]c12 [BUFROLIN]
[11]
  EC50: 0.013 µM

## Cc1c2oc(=O)c(C(=O)O)cc2cc2cc(C(=O)O)c(=O)oc12
[1]
  EC50: 0.14 µM
[2]
  IC50: 0.042 µM
[3]
  IC50: 0.35 µM

## O=C(O)c1cc(C(=O)O)c2c(n1)C(=O)C(=O)c1cc(C(=O)O)[nH]c1-2 [PYRROLOQUINOLINE QUINONE]
[1]
  EC50: 0.071 µM
[2]
  IC50: 0.03 µM
[3]
  IC50: 0.582 µM

## COc1cccc(-c2cc3cc(C(=O)O)c(=O)oc3c3cc(C(=O)O)c(=O)oc23)c1
[1]
  EC50: 0.015 µM
[2]
  IC50: 0.003 µM
[3]
  IC50: 0.17 µM

## O=C(O)c1cc2cc(Br)c(O)cc2oc1=O
[3]
  IC50: 0.13 µM

## COc1ccccc1-c1cc2cc(C(=O)O)c(=O)oc2cc1O
[1]
  EC50: 23.9 µM
[2]
  IC50: 17.6 µM
[3]
  IC50: 0.12 µM

## Cc1c2nc(C(=O)O)cc(Cl)c2cc2c(Cl)cc(C(=O)O)nc12
[4]
  EC50: 0.00508 µM
[5]
  Activity: inactive
[6]
  Activity: inactive
[7]
  Activity: inactive
[8]
  Activity: inactive
[9]
  Activity: inactive
[1]
  EC50: 0.054 µM
[2]
  IC50: 0.015 µM
[10]
  IC50: 0.00352 µM
[3]
  IC50: 2.53 µM
